Assay results: ChEMBL document CHEMBL3745659, “Synthesis and Characterization of 4,11-Diaminoanthra[2,3-b]furan-5,10-diones: Tumor Cell Apoptosis through tNOX-Modulated NAD(+)/NADH Ratio and SIRT1” (J Med Chem, 2015)
Activity calls are given as the source filed them. The rule behind the calls is not given here.

Legend:
AGS [1] = assay: Upregulation of caspase3-directed PARP cleavage in human AGS cells at 5 uM after 24 hrs by Western blot analysis; type: functional, cell-based
AGS [2] = assay: Downregulation of Bid protein level in human AGS cells after 24 hrs by Western blot analysis; type: functional, cell-based
AGS [3] = assay: Upregulation of phosphorylated p53 level in human AGS cells at 1 and 5 uM after 24 hrs by Western blot analysis; type: functional, cell-based
AGS [4] = assay: Induction of apoptosis in human AGS cells assessed as change in mitochondrial transmembrane potential incubated for 1.5 hrs by DiOC6(3) dye-based flow cytometric analysis; type: functional, cell-based
AGS [5] = assay: Downregulation of tNOX protein level in human AGS cells at 0.1 to 0.5 uM after 24 hrs by Western blot analysis; type: functional, cell-based
HeLa = assay: Antiproliferative activity against human HeLa cells after 72 hrs by MTT assay; type: functional, cell-based
AGS [6] = assay: Downregulation of SIRT1 protein level in human AGS cells at 1 and 5 uM after 24 after 24 hrs by Western blot analysis; type: functional, cell-based
AGS [7] = assay: Induction of apoptosis in human AGS cells after 24 hrs by annexin V-FITC staining-based flow cytometric analysis; type: functional, cell-based
Method in brief: (§1)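 AGS cells exposed to compound for 24 h; Annexin V-FITC staining and flow cytometry used to give percentage of apoptotic cells; mean ± S.E. from at least three independent experiments.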

[8] = Drug uptake in human K562/4 cells at 3 uM incubated for 2 hrs in presence of verapamil by flow cytometric analysis; type: ADME, cell-based; settings: k562/4, 2 h
Method in brief: (§2)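 K562 and K562/4 cells incubated 2 h with 3 µM compound; uptake measured by flow cytometry as ratios (arbitrary units) of mean fluorescence channels of the histograms; verapamil (10 µM), a Pgp transport blocker, added 30 min before compound where used.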

L1210 = assay: Antiproliferative activity against mouse L1210 cells after 72 hrs by MTT assay; settings: L1210, 72 h
AGS [9] = assay: Upregulation of acetylated p53 level in human AGS cells at 1 and 5 uM after 24 hrs by Western blot analysis; type: functional, cell-based
[10] = Antiproliferative activity against human K562/4 cells after 72 hrs by MTT assay; type: functional, cell-based; settings: K562/4, 72 h
[11] = Antiproliferative activity against human HCT116 cells after 72 hrs by MTT assay; type: functional, cell-based; settings: HCT-116, 72 h
CCRF-CEM = assay: Antiproliferative activity against human CEM cells after 72 hrs by MTT assay; type: functional, cell-based
K562 [12] = assay: Antiproliferative activity against human K562 cells after 72 hrs by MTT assay; type: functional, cell-based; settings: K562, 72 h
K562 [13] = assay: Resistance index, ratio of IC50 for human K562/4 cells to IC50 for human K562 cells; type: functional
[14] = molecular target: T1, DNA topoisomerase 1 (Homo sapiens) (UniProt P11387); assay: Inhibition of Top1 (unknown origin)-mediated relaxation of pBR322 DNA at 2.5 uM incubated for 30 mins by ethidium bromide staining-based gel electrophoresis assay
T1 sequence (whole entry): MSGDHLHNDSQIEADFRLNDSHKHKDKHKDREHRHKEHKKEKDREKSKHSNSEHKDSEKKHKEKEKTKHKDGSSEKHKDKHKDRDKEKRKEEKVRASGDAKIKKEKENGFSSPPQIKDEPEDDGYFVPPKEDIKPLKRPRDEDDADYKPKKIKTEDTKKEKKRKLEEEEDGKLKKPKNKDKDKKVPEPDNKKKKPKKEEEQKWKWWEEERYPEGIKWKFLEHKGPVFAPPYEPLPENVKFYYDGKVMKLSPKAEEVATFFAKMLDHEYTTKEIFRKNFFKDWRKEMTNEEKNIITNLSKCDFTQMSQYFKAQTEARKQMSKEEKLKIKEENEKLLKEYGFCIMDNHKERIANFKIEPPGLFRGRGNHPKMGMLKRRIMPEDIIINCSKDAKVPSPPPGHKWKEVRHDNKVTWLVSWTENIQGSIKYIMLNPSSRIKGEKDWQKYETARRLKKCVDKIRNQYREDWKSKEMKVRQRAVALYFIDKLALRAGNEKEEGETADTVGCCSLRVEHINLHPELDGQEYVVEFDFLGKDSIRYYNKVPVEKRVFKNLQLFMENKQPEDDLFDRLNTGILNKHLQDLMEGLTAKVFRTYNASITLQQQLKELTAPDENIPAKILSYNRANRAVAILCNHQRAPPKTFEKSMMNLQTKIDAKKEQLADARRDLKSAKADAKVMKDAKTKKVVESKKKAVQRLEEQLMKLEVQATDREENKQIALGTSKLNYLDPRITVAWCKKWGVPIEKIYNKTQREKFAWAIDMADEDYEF
Method in brief: (§3)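 Supercoiled pBR322 plasmid treated with Top1 without drug or with compound at 0.5, 2.5 or 10 µM; camptothecin as reference; relaxation assessed by gel electrophoresis.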

K562 [15] = assay: Drug uptake in human K562 cells at 3 uM incubated for 2 hrs in presence of verapamil by flow cytometric analysis; type: ADME, cell-based; settings: k562, 2 h; method in brief: as §2
[16] = Drug uptake in human K562/4 cells at 3 uM incubated for 2 hrs by flow cytometric analysis; type: ADME, cell-based; settings: k562/4, 2 h; method in brief: as §2
Calf thymus DNA = assay: Binding affinity to calf thymus double stranded DNA by spectrophotometric titration method; type: nucleic-acid assay; settings: Bos taurus
Method in brief: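 Absorption spectra of compound recorded while double-stranded DNA concentration was increased (spectrophotometric titration); extinction at absorption maxima 540 and 585 nm and band shift followed.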

AGS [17] = assay: Induction of apoptosis in human AGS cells assessed as necrotic cells at 10 uM after 24 hrs by annexin V-FITC staining-based flow cytometric analysis (Rvb=1.1%); type: functional
AGS [18] = assay: Upregulation of total p53 level in human AGS cells at 1 and 5 uM after 24 hrs by Western blot analysis; type: cell-based
[19] = molecular target: T1, DNA topoisomerase 1 (Homo sapiens); assay: Inhibition of Top1 (unknown origin)-mediated relaxation of pBR322 DNA at 0.5 uM incubated for 30 mins by ethidium bromide staining-based gel electrophoresis assay; method in brief: as §3
AGS [20] = assay: Induction of apoptosis in human AGS cells assessed as early apoptotic cells at 10 uM after 24 hrs by annexin V-FITC staining-based flow cytometric analysis (Rvb=9.8%); type: functional; method in brief: as §1
AGS [21] = assay: Downregulation of tNOX protein level in human AGS cells at 1 and 5 uM after 24 hrs by Western blot analysis; type: functional, cell-based
AGS [22] = assay: Induction of apoptosis in human AGS cells assessed as late apoptotic cells at 10 uM after 24 hrs by annexin V-FITC staining-based flow cytometric analysis (Rvb=5.5%); type: functional; method in brief: as §1
AGS [23] = assay: Induction of apoptosis in human AGS cells assessed as viable cells at 10 uM after 24 hrs by annexin V-FITC staining-based flow cytometric analysis (Rvb=83.7%); type: functional; method in brief: as §1

| Compound | IC50 (HeLa) | IC50 (L1210) | IC50 (CCRF-CEM) | IC50 (K562 [12]) | Activity (AGS [1]) | Activity (AGS [2]) | Activity (AGS [3]) | Activity (AGS [5]) | Activity (AGS [6]) | Activity (AGS [7]) | Activity (AGS [9]) | IC50 [10] | IC50 [11] | Ratio IC50 (K562 [13]) | further results |
| --- | --- | --- | --- | --- | --- | --- | --- | --- | --- | --- | --- | --- | --- | --- | --- |
| Cc1cc2c(NCCNC(=N)N)c3c(c(NCCNC(=N)N)c2o1)C(=O)c1ccccc1C3=O | – | – | – | – | – | – | – | – | – | – | – | – | – | – | inhibition [14]: Active |
| O=C1c2c(O)ccc(O)c2C(=O)c2c(NCCNCCO)ccc(NCCNCCO)c21 | – | – | – | – | – | – | – | – | – | – | – | – | – | – | Ka (Calf thymus DNA): 1 ×10⁶ /M |
| CN1CCN(C(=O)c2cc3c(NCCNC(=N)N)c4c(c(NCCNC(=N)N)c3o2)C(=O)c2ccccc2C4=O)CC1 | 38400 nM | 79300 nM | 97700 nM | 49500 nM | inactive | inactive | inactive | – | inactive | inactive | inactive | > 100 µM | 4500 nM | >2 | Activity (AGS [17]): inactive; Activity (AGS [18]): Not Active; inhibition [14]: Active; inhibition [19]: Active; Activity (AGS [20]): inactive; Activity (AGS [21]): inactive; Activity (AGS [22]): inactive; Activity (AGS [23]): inactive |

Continued, in another order:

| IC50 (HeLa) | IC50 (L1210) | IC50 (CCRF-CEM) | IC50 (K562 [12]) | Compound | Activity (AGS [1]) | Activity (AGS [2]) | Activity (AGS [3]) | Activity (AGS [5]) | Activity (AGS [6]) | Activity (AGS [7]) | Activity (AGS [9]) | IC50 [10] | IC50 [11] | Ratio IC50 (K562 [13]) | further results |
| --- | --- | --- | --- | --- | --- | --- | --- | --- | --- | --- | --- | --- | --- | --- | --- |
| 460 nM | 140 nM | 430 nM | 110 nM | O=C1c2ccccc2C(=O)c2c1c(NCCNCCO)c1ccoc1c2NCCNCCO | Active | Active | Active | Active | Active | Dose-dependent effect | Active | 9.8 µM | 220 nM | 89.09 | Activity (AGS [4]): Active; Drug uptake [8]: Active |
| – | 370 nM | 60 nM | 120 nM | COc1cccc2c1C(=O)c1c(O)c3c(c(O)c1C2=O)C[C@@](O)(C(=O)CO)C[C@@H]3O[C@H]1C[C@H](N)[C@H](O)[C@H](C)O1 [DOXORUBICIN] | – | – | – | Active | – | – | – | 9.75 µM | 110 nM | – | Drug uptake (K562 [15]): Active; Drug uptake [8]: Not Active; Drug uptake [16]: Not Active |
| 390 nM | 230 nM | 340 nM | 120 nM | CN(C)CCNc1c2c(c(NCCN(C)C)c3occc13)C(=O)c1ccccc1C2=O | Active | Active | Active | Active | Active | Dose-dependent effect | Active | 0.21 µM | 150 nM | 1.75 | Activity (AGS [4]): Active |
| 870 nM | 730 nM | 890 nM | – | NCCCNc1c2c(c(NCCCN)c3occc13)C(=O)c1ccccc1C2=O | – | – | – | – | – | – | – | – | 410 nM | – | – |
